According to ChEMBL document CHEMBL3045710, “Antifungal activity of 4'-(2,6,6-Trimethyl-2-cyclohexen-1-yl)-3'-butene-2'-ketoxime N-O-alkyl ethers” (2010):
Converted amounts (≈) assume the structure as drawn. The source made the active and inactive calls. No cut-off for these calls is given here.

Assays:
Macrophomina phaseolina [1] = test: Antifungal activity against Macrophomina phaseolina assessed as growth inhibition at 28 degC; type: functional; conditions: read-out: ED50 (the source's name)
In short: (§1)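 Poisoned food technique on PDA: compound in acetone added to medium at 1000, 500, 250, 125, 100, 50, 25 and 10 μg/mL (final in medium). Acetone 1 mL serves as the control. A 5 mm mycelial disk from a 2-week-old colony is placed centrally. Plates are incubated at 28 °C until control growth is nearly complete. Colony diameter is measured and %inhibition = (C−T)/C×100, four replicates. ED50 is obtained by probit analysis of Abbott-corrected inhibition.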

Macrophomina phaseolina [2] = test: Antifungal activity against Rhizoctonia bataticola assessed as growth inhibition at 28 degC; type: functional; conditions: read-out: ED50 (the source's name); in short: as §1
Athelia rolfsii = test: Antifungal activity against Athelia rolfsii assessed as growth inhibition at 28 degC; type: functional; conditions: Agroathelia rolfsii; read-out: ED50 (the source's name); in short: as §1
Sclerotinia sclerotiorum [3] = test: Antifungal activity against Sclerotinia sclerotiorum assessed as growth inhibition at 28 degC; type: functional; conditions: read-out: ED50 (the source's name); in short: as §1
Sclerotinia sclerotiorum [4] = test: Antifungal activity against Sclerotinia sclerotiorum infected pea plants assessed as prevention of water soaked spots at 5 % aqueous emulsion measured on day 21; type: functional, organism-based
In short: (§2)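 Greenhouse pea assay: S. sclerotiorum inoculum grown in potato dextrose broth, homogenized and mixed into autoclaved, sieved composted soil, then incubated 5-7 days at ~25 °C. Formulated compound is applied as 1 or 5% aqueous emulsion at 5.0 mL per 150 cm3 soil and held 7 days in sealed bags. Symptoms (water-soaked spots) and symptomless plants are scored 7, 14 and 21 days after transplanting, 20 plants per treatment.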

Sclerotinia sclerotiorum [5] = test: Antifungal activity against Sclerotinia sclerotiorum infected pea plants assessed as healthy plants at 1 % aqueous emulsion measured on day 21; type: functional; in short: as §2
Sclerotinia sclerotiorum [6] = test: Antifungal activity against Sclerotinia sclerotiorum infected pea plants assessed as healthy plants at 5 % aqueous emulsion measured on day 21; type: functional; in short: as §2
Sclerotinia sclerotiorum [7] = test: Antifungal activity against Sclerotinia sclerotiorum infected pea plants assessed as healthy plants at 1 % aqueous emulsion measured on day 7; type: functional; in short: as §2
Sclerotinia sclerotiorum [8] = test: Antifungal activity against Sclerotinia sclerotiorum infected pea plants assessed as healthy plants at 0.364 mL of ai/150cm'3 measured after 21 days; type: functional
In short: (§3)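 S. sclerotiorum inoculum was grown in potato dextrose broth at 27 °C for 7 days, then in water at 20 °C for 3-4 weeks, then homogenized, filtered and sonicated. It was mixed into sieved, autoclaved compost soil and held about 25 °C for 5-7 days. Fungicide was incorporated and soil was bagged 7 days. Pea was transplanted. Symptomless plants were scored at 7, 14 and 21 days (20 plants/treatment, six trials), arcsine-square-root transformed, repeated-measures ANOVA.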

Sclerotinia sclerotiorum [9] = test: Antifungal activity against Sclerotinia sclerotiorum infected pea plants assessed as healthy plants at 0.364 mL of ai/150cm'3 measured after 14 days; type: functional; in short: as §3

Row | Compound | EC50 (Macrophomina phaseolina [1]) [mg/L] | EC50 (Macrophomina phaseolina [2]) [mg/L] | EC50 (Athelia rolfsii) [mg/L] | EC50 (Sclerotinia sclerotiorum [3]) [mg/L] | Activity (Sclerotinia sclerotiorum [4]) | Activity (Sclerotinia sclerotiorum [5]) [%] | Activity (Sclerotinia sclerotiorum [6]) [%] | Activity (Sclerotinia sclerotiorum [7]) [%] | Activity (Sclerotinia sclerotiorum [8]) [%] | Activity (Sclerotinia sclerotiorum [9]) [%]
1 | CC1=CCCC(C)(C)C1/C=C/C(C)=N\OCCC(C)C (configuration not stated) | 625 (≈ 2250 µM) | 125 (≈ 452 µM) | 367 (≈ 1320 µM) | 375 (≈ 1350 µM) |  |  |  |  |  | 
2 | CCO/N=C(C)/C=C/C1C(C)=CCCC1(C)C (configuration not stated) | 732 (≈ 3110 µM) | 393 (≈ 1670 µM) | 410 (≈ 1740 µM) | 295 (≈ 1250 µM) |  |  |  |  |  | 
3 | CCO/N=C(C)\C=C\C1C(C)=CCCC1(C)C (configuration not stated) | 394 (≈ 1670 µM) | 246 (≈ 1050 µM) | 415 (≈ 1760 µM) | 261 (≈ 1110 µM) |  |  |  |  |  | 
4 | CC1=CCCC(C)(C)C1/C=C/C(C)=N/OCC(C)C (configuration not stated) | 103 (≈ 391 µM) | 50.6 (≈ 192 µM) | 45.2 (≈ 172 µM) | 94.1 (≈ 357 µM) |  |  |  |  |  | 
5 | CCCCCCCO/N=C(C)/C=C/C1C(C)=CCCC1(C)C (configuration not stated) | 717 (≈ 2350 µM) | 919 (≈ 3010 µM) | 975 (≈ 3190 µM) | 392 (≈ 1280 µM) |  |  |  |  |  | 
6 | CC1=CCCC(C)(C)C1/C=C/C(C)=N/OC(C)C (configuration not stated) | 126 (≈ 505 µM) | 56.6 (≈ 227 µM) | 35.5 (≈ 142 µM) | 182 (≈ 729 µM) |  |  |  |  |  | 
7 | CCCCCCO/N=C(C)\C=C\C1C(C)=CCCC1(C)C (configuration not stated) | 963 (≈ 3300 µM) | 327 (≈ 1120 µM) | 912 (≈ 3130 µM) | 244 (≈ 837 µM) |  |  |  |  |  | 
8 | CCCCO/N=C(C)\C=C\C1C(C)=CCCC1(C)C (configuration not stated) | 174 (≈ 660 µM) | 114 (≈ 431 µM) | 88.9 (≈ 337 µM) | 164 (≈ 621 µM) |  |  |  |  |  | 
9 | CCCCCCCCO/N=C(C)/C=C/C1C(C)=CCCC1(C)C (configuration not stated) | 824 (≈ 2580 µM) | 1090 (≈ 3430 µM) | 1040 (≈ 3250 µM) | 837 (≈ 2620 µM) |  |  |  |  |  | 
10 | CCCCO/N=C(C)/C=C/C1C(C)=CCCC1(C)C (configuration not stated) | 101 (≈ 382 µM) | 67.9 (≈ 258 µM) | 113 (≈ 430 µM) | 107 (≈ 408 µM) |  |  |  |  |  | 
11 | CCCCCO/N=C(C)\C=C\C1C(C)=CCCC1(C)C (configuration not stated) | 31.1 (≈ 112 µM) | 57.6 (≈ 207 µM) | 41.6 (≈ 150 µM) | 21.4 (≈ 77.1 µM) | Active | 40 | >90 | 65 |  | 
12 | CC1=CCCC(C)(C)C1/C=C/C(C)=N\OCC(C)C (configuration not stated) | 101 (≈ 383 µM) | 58.7 (≈ 223 µM) | 47.6 (≈ 181 µM) | 79 (≈ 300 µM) |  |  |  |  |  | 
13 | CCCCCCCCCCO/N=C(C)/C=C/C1C(C)=CCCC1(C)C (configuration not stated) | 957 (≈ 2750 µM) | 1940 (≈ 5590 µM) | 842 (≈ 2420 µM) | 681 (≈ 1960 µM) |  |  |  |  |  | 
14 | CCCCCCCCO/N=C(C)\C=C\C1C(C)=CCCC1(C)C (configuration not stated) | 1110 (≈ 3470 µM) | 1610 (≈ 5050 µM) | 1360 (≈ 4250 µM) | 584 (≈ 1830 µM) |  |  |  |  |  | 
15 | CCCCCCCO/N=C(C)\C=C\C1C(C)=CCCC1(C)C (configuration not stated) | 1090 (≈ 3570 µM) | 566 (≈ 1850 µM) | 956 (≈ 3130 µM) | 419 (≈ 1370 µM) |  |  |  |  |  | 
16 | CCCCCCCCCCO/N=C(C)\C=C\C1C(C)=CCCC1(C)C (configuration not stated) | 1760 (≈ 5060 µM) | 2060 (≈ 5920 µM) | 1110 (≈ 3190 µM) | 477 (≈ 1370 µM) |  |  |  |  |  | 
17 | CCCO/N=C(C)/C=C/C1C(C)=CCCC1(C)C (configuration not stated) | 181 (≈ 727 µM) | 32.4 (≈ 130 µM) | 101 (≈ 406 µM) | 257 (≈ 1030 µM) |  |  |  |  |  | 
18 | CCCO/N=C(C)\C=C\C1C(C)=CCCC1(C)C (configuration not stated) | 236 (≈ 945 µM) | 157 (≈ 629 µM) | 132 (≈ 530 µM) | 220 (≈ 881 µM) |  |  |  |  |  | 
19 | COC(=O)Nc1nc2ccccc2[nH]1 [CARBENDAZIM] |  |  |  |  |  |  |  |  | 75 | 80
20 | CC1=CCCC(C)(C)C1/C=C/C(C)=N\OC(C)C (configuration not stated) | 198 (≈ 794 µM) | 116 (≈ 467 µM) | 129 (≈ 517 µM) | 190 (≈ 764 µM) |  |  |  |  |  | 
21 | CCCCCCO/N=C(C)/C=C/C1C(C)=CCCC1(C)C (configuration not stated) | 751 (≈ 2580 µM) | 895 (≈ 3070 µM) | 573 (≈ 1970 µM) | 428 (≈ 1470 µM) |  |  |  |  |  | 
22 | CO/N=C(C)/C=C/C1C(C)=CCCC1(C)C (configuration not stated) | 307 (≈ 1380 µM) | 388 (≈ 1750 µM) | 238 (≈ 1070 µM) | 442 (≈ 2000 µM) |  |  |  |  |  | 
23 | CC1=CCCC(C)(C)C1/C=C/C(C)=N/OCCC(C)C (configuration not stated) | 666 (≈ 2400 µM) | 723 (≈ 2600 µM) | 257 (≈ 927 µM) | 273 (≈ 986 µM) |  |  |  |  |  | 
24 | CO/N=C(C)\C=C\C1C(C)=CCCC1(C)C (configuration not stated) | 311 (≈ 1400 µM) | 413 (≈ 1870 µM) | 259 (≈ 1170 µM) | 517 (≈ 2340 µM) |  |  |  |  |  | 
25 | CCCCCO/N=C(C)/C=C/C1C(C)=CCCC1(C)C (configuration not stated) | 94.8 (≈ 342 µM) | 39.2 (≈ 141 µM) | 43.6 (≈ 157 µM) | 32.7 (≈ 118 µM) |  |  |  |  |  | 
